# Experimental data published in publication PMC4040677 (Cell Death & Disease, 2014).
# Columns and labels:
# MCF-7 cells = experiment: Xenograft model of breast cancer; type: in vivo, BALB/c nude mice
# Outline: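 Female nude BALB/c mice (6 wk, 20–30 g, pathogen-free) received 7.5 × 10^6 MCF-7 cells in the right flank. Cells were cultured in DMEM with 10% FBS and penicillin/streptomycin. Tumors grew 4 weeks without hormone, then weekly s.c. 17β-oestradiol valerate (0.1 mg/kg, sesame oil). At ~100 mm3, mice were randomized and given a single i.v. dose (5 or 10 mg/kg) or saline. Calliper volumes, (L×W²)/2, were taken every 3 days for 30 days; ANOVA/t-test, P<0.05.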
# [1] = Cold sensitivity/hyperalgesia; type: in vivo, rats; settings: hindpaw withdrawal latency, 4.5 °C water
# Outline: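 One rat hindpaw per immersion was placed in cold (4.5 °C) water. Paw-withdrawal latency was timed with a 1/100 s digital timer, with a 20 s maximum cutoff.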
# Histopathology = type: in vivo, female Balb/c mice; settings: H&E, day 28 after intravenous administration, mice
# Outline: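 Liver and kidney were fixed in 4% paraformaldehyde, moved to 70% ethanol after 20 h, and paraffin-embedded. Serial 8 μm medio-lateral sections were H&E-stained and examined by light microscopy at x20.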
# [2] = Pt excretion in urine and feces by atomic absorption spectroscopy; type: in vivo, rat; settings: 24 h after intravenous administration
# [3] = Sensitivity to noxious heat; type: in vivo, rats; settings: hind paws
# Outline: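 After 15 min acclimation, radiant heat was applied to the rat hindpaw with a thermal paw stimulator. Intensity was set so vehicle-treated rats lifted or licked the paw at about 10 s. Withdrawal latency was recorded with a 20 s cutoff.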
# [4] = type: in vivo; settings: Pt in plasma, rat, intravenous
structure (smiles),measurement,setting,value
N.N.[Cl][Pt][Cl] [cisplatin],average tumor volume,"MCF-7 cells; 10 mg/kg single intravenous, after 30 days, saline 249.32±43.97",233.67±50.71 mm^3
same,reduction of tumor mass,MCF-7 cells; solid tumor-bearing mice,~10%
same,cold hyperalgesia / hindpaw sensitivity to cold,[1],significantly increased
same,histopathological changes in kidneys,Histopathology,"focal subcapsular tubular vacuolization, dilated subcapsular space and consistent basophilia"
same,histopathological changes in liver,Histopathology,dilated intra-lobular spaces and evident edema
same,24-h cumulative Pt excretion,[2],31.6±3.4%
same,thermal response / hindpaw sensitivity to noxious heat,[3],significantly increased
same,AUC0–24,[4],40.38±6.2 h-μg/ml
same,CL,[4],7.98 ± 1.2 mL/h
same,Cmax,[4],22620 ± 1800 ng/mL
